Test: Inhibition of Trypanosoma vivax IAG-NH expressed in Escherichia coli WK6 cells
How it was run: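 Recombinant N-terminal His6-tagged enzyme, purified by Ni-NTA affinity and Superdex-200 gel filtration, concentration per monomer from ε280 47752 M-1cm-1. […] Initial rates fitted to competitive inhibition equation.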

Q: Which Ki does the source give for `N#Cc1cccc(CN2C[C@H](O)[C@H](O)[C@H]2CO)c1` here?
A: 3.8 µM

Q: With `OC[C@@H]1[C@@H](O)[C@@H](O)CN1Cc1ccccc1` as the compound, how does the Ki read?
A: 59 µM

Q: With `COc1ccc(CN2C[C@H](O)[C@H](O)[C@H]2CO)cn1` as the compound, how does the Ki read?
A: 32 µM

Q: Which Ki does the source give for `OC[C@@H]1[C@@H](O)[C@@H](O)CN1Cc1ccncc1` here?
A: 20 µM

Q: With `OC[C@@H]1[C@@H](O)[C@@H](O)CN1Cc1ccnc2ccccc12` as the compound, how does the Ki read?
A: 29 µM

Q: For `Cc1nc(-c2ccccc2)ncc1CN1C[C@H](O)[C@H](O)[C@H]1CO`, which Ki is on record?
A: 43 µM

Q: Which Ki does the source give for `OC[C@@H]1[C@@H](O)[C@@H](O)CN1Cc1ccc(I)cc1` here?
A: 4.3 µM

Q: For `OC[C@@H]1[C@@H](O)[C@@H](O)CN1Cc1ccc2ccccc2c1`, which Ki is on record?
A: 2 µM

Q: For `O=[N+]([O-])c1ccc(CN2C[C@H](O)[C@H](O)[C@H]2CO)cc1`, which Ki is on record?
A: 7.5 µM

Q: With `OC[C@@H]1[C@@H](O)[C@@H](O)CN1Cc1ccc(-n2cccc2)cc1` as the compound, how does the Ki read?
A: 1 µM

Q: Which Ki does the source give for `OC[C@@H]1[C@@H](O)[C@@H](O)CN1Cc1ccc(-n2cccn2)cc1` here?
A: 1.2 µM

Q: For `Cc1nn(-c2ccccc2)nc1CN1C[C@H](O)[C@H](O)[C@H]1CO`, which Ki is on record?
A: 0.063 µM

Q: For `O=[N+]([O-])c1cccc(CN2C[C@H](O)[C@H](O)[C@H]2CO)c1`, which Ki is on record?
A: 23 µM

Q: With `OC[C@@H]1[C@@H](O)[C@@H](O)CN1Cc1ccc2ccccc2n1` as the compound, how does the Ki read?
A: 0.18 µM

Q: For `OC[C@@H]1[C@@H](O)[C@@H](O)CN1Cc1cccc2cccnc12`, which Ki is on record?
A: 0.0108 µM

Q: For `OC[C@@H]1[C@@H](O)[C@@H](O)CN1Cc1cccc(-n2cccc2)c1`, which Ki is on record?
A: 3.4 µM

Q: Which Ki does the source give for `OC[C@@H]1[C@@H](O)[C@@H](O)CN1Cc1c[nH]c2c(O)ncnc12` here?
A: 0.0044 µM

Q: Which Ki does the source give for `Nc1ncnc2c(CN3C[C@H](O)[C@H](O)[C@H]3CO)c[nH]c12` here?
A: 0.0041 µM

Q: Which Ki does the source give for `OC[C@@H]1[C@@H](O)[C@@H](O)CN1Cc1ccc2cccnc2c1` here?
A: 0.72 µM

Q: With `OC[C@@H]1[C@@H](O)[C@@H](O)CN1Cc1ccc2cccc(O)c2n1` as the compound, how does the Ki read?
A: 1 µM

Q: Which Ki does the source give for `Cn1c(CN2C[C@H](O)[C@H](O)[C@H]2CO)nc2ccccc21` here?
A: 2.1 µM

Q: With `OC[C@@H]1[C@@H](O)[C@@H](O)CN1Cc1nccc2ccccc12` as the compound, how does the Ki read?
A: 0.75 µM

Q: With `N#Cc1ccc(CN2C[C@H](O)[C@H](O)[C@H]2CO)cc1` as the compound, how does the Ki read?
A: 26 µM

Q: Which Ki does the source give for `OC[C@@H]1[C@@H](O)[C@@H](O)CN1Cc1ccc(-n2cncn2)cc1` here?
A: 1.2 µM

Q: For `Cn1nnc2cc(CN3C[C@H](O)[C@H](O)[C@H]3CO)ccc21`, which Ki is on record?
A: 0.72 µM

Q: For `OC[C@@H]1[C@@H](O)[C@@H](O)CN1Cc1c[nH]c2ccccc12`, which Ki is on record?
A: 12 µM

Q: Which Ki does the source give for `COc1cccc2c(CN3C[C@H](O)[C@H](O)[C@H]3CO)c[nH]c12` here?
A: 2.3 µM

Q: For `OC[C@@H]1[C@@H](O)[C@@H](O)CN1Cc1cnc2ccccc2c1`, which Ki is on record?
A: 20 µM

Q: Which Ki does the source give for `Nc1ncccc1CN1C[C@H](O)[C@H](O)[C@H]1CO` here?
A: 120 µM

Source: ChEMBL document CHEMBL1155058, “N-Arylmethyl substituted iminoribitol derivatives as inhibitors of a purine specific nucleoside hydrolase” (Bioorg Med Chem, 2008)
